Reference: ChEMBL document CHEMBL4689842, “EUbOPEN Chemogenomics Library wave 1” (2021)

Key:
Format in all cases: toxicity, cell-based
[1] = tested on: Fibroblast; assay: Incucyte cell viability with human fibroblast; settings: 10 µM, compound concentration 10 uM; note: filed as whole numbers so only -1 and 0 and 1 occur
[2] = tested on: U2OS; assay: Multiplex assay against U2OS; settings: human
In short: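 At seeding, live cells were stained with Hoechst33342, BioTracker Green Microtubule Cytoskeleton Dye, MitoTracker Red and Annexin V Alexa Fluor 680. After compound addition they were imaged on a CQ1 microscope at 37°C and 5% CO2, and CellPathfinder machine-learning gating sorted them into Hoechst high-intensity objects or normal cells, with normal cells further split into healthy, pyknosed or fragmented nuclei and pyknosed cells into mitotic or apoptotic. Tubulin, mitochondrial-mass and membrane-permeability phenotypes are given as per cents of cells with healthy nuclei.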

[3] = tested on: U2OS; assay: Incucyte cell viability with U2OS; settings: human, 10 µM, compound concentration 10 uM; note: filed as whole numbers so only -1 and 0 and 1 occur
[4] = tested on: HEK-293T; assay: Incucyte cell viability with HEK293T; settings: human, 10 µM, compound concentration 10 uM; note: filed as whole numbers so only -1 and 0 and 1 occur
[5] = 0 h, replicate number 1, timepoint 0 hours
[6] = 6 h, replicate number 1, timepoint 6 hours
[7] = 12 h, replicate number 1, timepoint 12 hours
[8] = 12 h, replicate number 2, timepoint 12 hours
[9] = 18 h, replicate number 1, timepoint 18 hours
[10] = 24 h, replicate number 1, timepoint 24 hours
[11] = 12 h, 1 µM, compound concentration 1 uM, replicate 1
[12] = 12 h, 1 µM, compound concentration 1 uM, replicate 2
[13] = 12 h, 10 µM, compound concentration 10 uM, replicate 1
[14] = 12 h, 10 µM, compound concentration 10 uM, replicate 2
[15] = 24 h, 1 µM, compound concentration 1 uM, replicate 1
[16] = 24 h, 1 µM, compound concentration 1 uM, replicate 2
[17] = 24 h, 10 µM, compound concentration 10 uM, replicate 1
[18] = 24 h, 10 µM, compound concentration 10 uM, replicate 2
[19] = 48 h, 1 µM, compound concentration 1 uM, replicate 1
[20] = 48 h, 1 µM, compound concentration 1 uM, replicate 2
[21] = 48 h, 10 µM, compound concentration 10 uM, replicate 1
[22] = 48 h, 10 µM, compound concentration 10 uM, replicate 2
[23] = 0 h, replicate number 2, timepoint 0 hours

C=CC(=O)Nc1cc(-n2c(=O)ccc3cnc4ccc(-c5ccc(NS(C)(=O)=O)cc5)cc4c32)ccc1C
Growth Rate [1, 5]: 0
Growth Rate [1, 6]: 1
Growth Rate ([1]; 6 h, replicate number 2, timepoint 6 hours): 0
Growth Rate [1, 7]: 1
Growth Rate [1, 8]: 0
Growth Rate [1, 9]: 1
Growth Rate ([1]; 18 h, replicate number 2, timepoint 18 hours): 0
Growth Rate [1, 10]: 1
Growth Rate ([1]; 24 h, replicate number 2, timepoint 24 hours): 0
Population Apoptotic (%) [2, 11]: 35%
Population Fragmented Nuclei (%) [2, 11]: 6%
Population Healthy Nuclei (%) [2, 11]: 80%
Population Hoechst High Intensity Objects (%) [2, 11]: 3%
Population Membrane Permeable-Phenotype (%) [2, 11]: 7%
Population Mitochondria Different-Phenotype (%) [2, 11]: 4%
Population Mitotic Cells (%) [2, 11]: 65%
Population Normal (%) [2, 11]: 96%
Population Pyknosed Nuclei (%) [2, 11]: 12%
Population Tubulin-Different-Phenotype (%) [2, 11]: 6%
Total Cell Count [2, 11]: 164
Population Apoptotic (%) [2, 12]: 33%
Population Fragmented Nuclei (%) [2, 12]: 10%
Population Healthy Nuclei (%) [2, 12]: 77%
Population Hoechst High Intensity Objects (%) [2, 12]: 7%
Population Membrane Permeable-Phenotype (%) [2, 12]: 0%
Population Mitochondria Different-Phenotype (%) [2, 12]: 10%
Population Mitotic Cells (%) [2, 12]: 66%
Population Normal (%) [2, 12]: 92%
Population Tubulin-Different-Phenotype (%) [2, 12]: 10%
Total Cell Count [2, 12]: 53
Population Apoptotic (%) [2, 13]: 30%
Population Fragmented Nuclei (%) [2, 13]: 19%
Population Healthy Nuclei (%) [2, 13]: 66%
Population Hoechst High Intensity Objects (%) [2, 13]: 7%
Population Membrane Permeable-Phenotype (%) [2, 13]: 10%
Population Mitochondria Different-Phenotype (%) [2, 13]: 26%
Population Mitotic Cells (%) [2, 13]: 69%
Population Normal (%) [2, 13]: 92%
Population Pyknosed Nuclei (%) [2, 13]: 14%
Population Tubulin-Different-Phenotype (%) [2, 13]: 29%
Total Cell Count [2, 13]: 173
Population Apoptotic (%) [2, 14]: 76%
Population Fragmented Nuclei (%) [2, 14]: 8%
Population Healthy Nuclei (%) [2, 14]: 54%
Population Hoechst High Intensity Objects (%) [2, 14]: 9%
Population Membrane Permeable-Phenotype (%) [2, 14]: 12%
Population Mitochondria Different-Phenotype (%) [2, 14]: 56%
Population Mitotic Cells (%) [2, 14]: 23%
Population Normal (%) [2, 14]: 90%
Population Pyknosed Nuclei (%) [2, 14]: 36%
Population Tubulin-Different-Phenotype (%) [2, 14]: 52%
Total Cell Count [2, 14]: 51
Population Apoptotic (%) [2, 15]: 28%
Population Fragmented Nuclei (%) [2, 15]: 6%
Population Healthy Nuclei (%) [2, 15]: 86%
Population Hoechst High Intensity Objects (%) [2, 15]: 4%
Population Membrane Permeable-Phenotype (%) [2, 15]: 4%
Population Mitochondria Different-Phenotype (%) [2, 15]: 8%
Population Mitotic Cells (%) [2, 15]: 71%
Population Normal (%) [2, 15]: 95%
Population Pyknosed Nuclei (%) [2, 15]: 6%
Population Tubulin-Different-Phenotype (%) [2, 15]: 12%
Total Cell Count [2, 15]: 216
Population Apoptotic (%) [2, 16]: 55%
Population Fragmented Nuclei (%) [2, 16]: 11%
Population Healthy Nuclei (%) [2, 16]: 76%
Population Hoechst High Intensity Objects (%) [2, 16]: 2%
Population Membrane Permeable-Phenotype (%) [2, 16]: 3%
Population Mitochondria Different-Phenotype (%) [2, 16]: 15%
Population Mitotic Cells (%) [2, 16]: 44%
Population Normal (%) [2, 16]: 97%
Population Pyknosed Nuclei (%) [2, 16]: 11%
Population Tubulin-Different-Phenotype (%) [2, 16]: 22%
Total Cell Count [2, 16]: 79
Population Apoptotic (%) [2, 17]: 53%
Population Fragmented Nuclei (%) [2, 17]: 17%
Population Healthy Nuclei (%) [2, 17]: 69%
Population Hoechst High Intensity Objects (%) [2, 17]: 3%
Population Membrane Permeable-Phenotype (%) [2, 17]: 8%
Population Mitochondria Different-Phenotype (%) [2, 17]: 17%
Population Mitotic Cells (%) [2, 17]: 46%
Population Normal (%) [2, 17]: 96%
Population Pyknosed Nuclei (%) [2, 17]: 13%
Population Tubulin-Different-Phenotype (%) [2, 17]: 15%
Total Cell Count [2, 17]: 202
Population Apoptotic (%) [2, 18]: 84%
Population Fragmented Nuclei (%) [2, 18]: 21%
Population Healthy Nuclei (%) [2, 18]: 32%
Population Hoechst High Intensity Objects (%) [2, 18]: 5%
Population Membrane Permeable-Phenotype (%) [2, 18]: 22%
Population Mitochondria Different-Phenotype (%) [2, 18]: 50%
Population Mitotic Cells (%) [2, 18]: 15%
Population Normal (%) [2, 18]: 94%
Population Pyknosed Nuclei (%) [2, 18]: 46%
Population Tubulin-Different-Phenotype (%) [2, 18]: 33%
Total Cell Count [2, 18]: 59
Population Apoptotic (%) [2, 19]: 25%
Population Fragmented Nuclei (%) [2, 19]: 5%
Population Healthy Nuclei (%) [2, 19]: 87%
Population Hoechst High Intensity Objects (%) [2, 19]: 2%
Population Membrane Permeable-Phenotype (%) [2, 19]: 1%
Population Mitochondria Different-Phenotype (%) [2, 19]: 14%
Population Mitotic Cells (%) [2, 19]: 74%
Population Normal (%) [2, 19]: 97%
Population Pyknosed Nuclei (%) [2, 19]: 7%
Population Tubulin-Different-Phenotype (%) [2, 19]: 14%
Total Cell Count [2, 19]: 360
Population Apoptotic (%) [2, 20]: 9%
Population Fragmented Nuclei (%) [2, 20]: 9%
Population Healthy Nuclei (%) [2, 20]: 81%
Population Hoechst High Intensity Objects (%) [2, 20]: 3%
Population Membrane Permeable-Phenotype (%) [2, 20]: 0%
Population Mitochondria Different-Phenotype (%) [2, 20]: 12%
Population Mitotic Cells (%) [2, 20]: 90%
Population Normal (%) [2, 20]: 96%
Population Pyknosed Nuclei (%) [2, 20]: 9%
Population Tubulin-Different-Phenotype (%) [2, 20]: 20%
Total Cell Count [2, 20]: 115
Population Apoptotic (%) [2, 21]: 77%
Population Fragmented Nuclei (%) [2, 21]: 15%
Population Healthy Nuclei (%) [2, 21]: 72%
Population Hoechst High Intensity Objects (%) [2, 21]: 4%
Population Membrane Permeable-Phenotype (%) [2, 21]: 10%
Population Mitochondria Different-Phenotype (%) [2, 21]: 19%
Population Mitotic Cells (%) [2, 21]: 22%
Population Normal (%) [2, 21]: 95%
Population Pyknosed Nuclei (%) [2, 21]: 12%
Population Tubulin-Different-Phenotype (%) [2, 21]: 9%
Total Cell Count [2, 21]: 257
Population Apoptotic (%) [2, 22]: 95%
Population Fragmented Nuclei (%) [2, 22]: 19%
Population Healthy Nuclei (%) [2, 22]: 35%
Population Hoechst High Intensity Objects (%) [2, 22]: 5%
Population Membrane Permeable-Phenotype (%) [2, 22]: 22%
Population Mitochondria Different-Phenotype (%) [2, 22]: 33%
Population Mitotic Cells (%) [2, 22]: 4%
Population Normal (%) [2, 22]: 94%
Population Pyknosed Nuclei (%) [2, 22]: 45%
Population Tubulin-Different-Phenotype (%) [2, 22]: 33%
Total Cell Count [2, 22]: 54
Growth Rate [3, 5]: 0
Growth Rate [3, 23]: 1
Growth Rate [3, 6]: 1
Growth Rate [3, 7]: 1
Growth Rate [3, 8]: 0
Growth Rate [3, 9]: 0
Growth Rate [3, 10]: 0
Growth Rate [4, 5]: 0
Growth Rate [4, 23]: 1
Growth Rate [4, 6]: 0
Growth Rate [4, 7]: 0
Growth Rate [4, 9]: 0
Growth Rate [4, 10]: 0
